HKDC1 inhibitor = inhibitors of human hexokinase HKDC1; Q2TB90; recombinant HKDC1, G6PDH/diaphorase resazurin coupled fluorescence; inhibition, % at 20 µM; actives 0.16% (n = 340,000);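 active = inhibition above about 35% when tested at 20 µM, limit read from the data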
Target sequence (Q2TB90 whole entry, looked up): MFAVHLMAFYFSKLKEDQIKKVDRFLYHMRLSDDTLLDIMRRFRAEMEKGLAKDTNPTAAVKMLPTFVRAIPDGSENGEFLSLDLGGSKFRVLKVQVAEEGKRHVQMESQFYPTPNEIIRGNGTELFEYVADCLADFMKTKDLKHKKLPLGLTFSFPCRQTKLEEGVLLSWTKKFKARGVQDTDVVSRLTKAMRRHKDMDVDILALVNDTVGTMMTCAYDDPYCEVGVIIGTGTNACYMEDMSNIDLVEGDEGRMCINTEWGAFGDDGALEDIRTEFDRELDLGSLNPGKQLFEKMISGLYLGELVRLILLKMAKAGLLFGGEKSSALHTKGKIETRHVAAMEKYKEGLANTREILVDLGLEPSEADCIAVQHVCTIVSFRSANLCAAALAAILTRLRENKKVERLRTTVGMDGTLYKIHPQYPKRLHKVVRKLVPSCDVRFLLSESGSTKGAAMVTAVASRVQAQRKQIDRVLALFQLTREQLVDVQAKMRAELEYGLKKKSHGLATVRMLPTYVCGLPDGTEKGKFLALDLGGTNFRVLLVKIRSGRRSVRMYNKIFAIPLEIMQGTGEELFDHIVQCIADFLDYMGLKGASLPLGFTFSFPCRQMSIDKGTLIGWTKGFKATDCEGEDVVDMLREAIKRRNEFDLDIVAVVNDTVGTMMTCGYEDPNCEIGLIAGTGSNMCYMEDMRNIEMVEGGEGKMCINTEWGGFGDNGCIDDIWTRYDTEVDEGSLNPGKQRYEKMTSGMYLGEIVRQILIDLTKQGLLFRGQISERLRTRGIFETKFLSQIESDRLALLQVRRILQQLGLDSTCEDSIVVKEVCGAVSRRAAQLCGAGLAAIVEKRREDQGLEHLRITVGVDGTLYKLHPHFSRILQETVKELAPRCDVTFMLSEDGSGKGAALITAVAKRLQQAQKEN
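Material – in-house recombinant HK5 (HKDC1) enzyme · Quantity – HKDC1 at 5 µg/mL · Buffer or medium – pH 8.0 Tris buffer with 10 mM MgCl2 · Reagent – glucose with 1 mM ATP · Dosing – single 20 µM dose · Times – reaction time 90 min, room temperature, protected from light · Technique – resorufin fluorescence at 613 nm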
PERK inhibitor = inhibitors of human PERK kinase. Q9NZJ5. CHO PERK-DD fusion, SEAP luminescence translation reporter. inhibition, % at 5.6 µM. actives 0.17% (n = 220,000);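 active = inhibition above the mean inhibition of all tested compounds plus 3 SD, set separately per screening campaign, cut at about 2.9% in these data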;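 note: PERK kinase domain activated by AP20187 dimerizer at 100 nM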
Tb hexokinase = T. brucei hexokinase 1 inhibition; recombinant TbHK1, G6PDH-coupled NADH A340; inhibition, % at 10 µM; actives 0.11% (n = 220,000);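 active = inhibition of 50% or more in the single-dose primary screen; inactive = inhibition below 50%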
HSV replic up = increases HSV replication in cells; actives 0.005% (n = 220,000); maximum fold increase; HSV replication augmentation in cells, fold increase; in the data active = maximum fold increase above about 1.5; inconclusive = no clear call, values can overlap the other calls; tested in PC3 cells
Autophagy HCS = alters autophagy in cells. MEF GFP-LC3 puncta imaging; test concentration mostly 10 µM. calls only at 10 µM (by protocol). actives 0.98% (n = 190,000). AID 463193;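 active = percentage of spot-positive cells more than 3 SD above its plate mean, without a fluorescence outlier flag or 80% toxicity; inconclusive = no clear call, values can overlap the other calls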
Dynein transport = blocks dynein driven cargo transport along microtubules; z-score, hits read low; AID 1381; 3617.4 mouse cells, GR-EGFP nuclear translocation imaging; test concentration mostly 20 µM; stimulated with dexamethasone, 1 µM; active compounds read low; actives 0.47% (n = 220,000);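 active = plate z-score of nuclear minus cytoplasmic receptor signal below a set negative limit, without overly bright fluorescence or cell loss, cut at about -3.5 in these data, passing the limit was not always enough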;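 note: z-score of nuclear minus cytoplasmic ring GR-EGFP intensity difference per well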
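Buffer or medium: tet-free, stripped-serum medium; reagent: dexamethasone at 1.0 µM final, 30 min; incubation: 48 h induction, 1 h compound, 30 min dex at 37 °C; measured by: formaldehyde fixation, Hoechst nuclear stain, 10x automated fluorescence imaging; read-out: nuclear-to-cytoplasmic GR-EGFP distribution per well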
Dynein confirm = dynein cargo transport inhibition, confirmation. 3617.4 GR-EGFP nuclear translocation imaging, dexamethasone-induced. AID 463116. shares compounds with Dynein transport. calls only at 20 µM. actives 69% (n = 1,000);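 active = inhibition of receptor movement into the nucleus at or above a set limit in both runs, with normal cell brightness and cell count; inconclusive = limit reached in only one run, brightness and count normal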;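 note: dexamethasone at 1 µM final in well for 30 min; nuclear minus cytoplasmic GR-EGFP mean intensity difference in channel 2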
Of the large screens only hits and unclear results are named; the others gave an inactive call (follow-up assays come after a bar, where shown). This is a sample that favours compounds with a hit; in the whole collection about 1.2% have one here.

CC(C)CN(C(=O)COC(=O)CCc1nc2ccccc2s1)c1c(N)n(Cc2ccccc2)c(=O)[nH]c1=O	none (no result: PERK inhibitor, Tb hexokinase, HSV replic up, Autophagy HCS, Dynein transport)
COc1cc(OC)c(NC(=O)c2csc(C)c2)cc1Cl	none (no result: PERK inhibitor, Tb hexokinase, HSV replic up, Autophagy HCS, Dynein transport)
O=C(NC(Cc1ccccc1)C(=O)O)/C(=C\c1ccc(Cl)cc1)NC(=O)c1ccco1 (configuration not stated)	none (no result: PERK inhibitor, Tb hexokinase, HSV replic up, Autophagy HCS, Dynein transport)
COc1ccccc1NC1=C(NC(C)=O)C(=O)c2ccccc2C1=O	Dynein transport -5.1 | Dynein confirm inconclusive
CCOC(=S)SCC(=O)Nc1ncc(C)s1	Dynein transport -4.1 (no result: Autophagy HCS) | Dynein confirm inactive
CC(CCC(=O)NN)C1CCC2C3CCC4CC(O)CCC4(C)C3CCC12C (configuration not stated)	none (no result: PERK inhibitor, Tb hexokinase, HSV replic up, Autophagy HCS, Dynein transport)
O=C(c1ccccc1)c1cc([N+](=O)[O-])ccc1N1CCOCC1	none
Cc1ccc(S(=O)(=O)Nc2ccc3c(c2)nc2n3CCN(Cc3ccccc3)C2)cc1	Dynein transport -3.5 | Dynein confirm inactive
CC1CCN(CCCNC(=O)C2CCC(CNS(=O)(=O)c3ccccc3)CC2)CC1 (configuration not stated)	none (no result: PERK inhibitor, Tb hexokinase, HSV replic up, Autophagy HCS, Dynein transport)
CCCCCCCCCn1c2c(c(=N)c3c1CCC3)CCC2	none
O=C(CSc1nnc(-c2cccnc2)n1C1CCCCC1)NC1CCCC1	Autophagy HCS active
O=C(NCC(=O)N1CCN(c2ccccc2O)CC1)c1ccc(Br)o1	none (no result: PERK inhibitor, Tb hexokinase, HSV replic up, Autophagy HCS, Dynein transport)
CCn1c(SCC(=O)NC2CCCCC2)nnc1-c1cccnc1	none (no result: PERK inhibitor, Tb hexokinase, HSV replic up, Autophagy HCS, Dynein transport)
O=C1C(Cl)=C(Nc2ccc3cn[nH]c3c2)C(=O)c2ccccc21	Dynein transport -3.9 (no result: Autophagy HCS) | Dynein confirm active
COc1cc(NC(=O)Cn2ncc(Cl)c(Cl)c2=O)c(C)cc1[N+](=O)[O-]	Autophagy HCS active, Dynein transport -3.8 | Dynein confirm active
O=C(O)c1cn2c3c(ccc(Cl)c3c1=O)OCC2	none (no result: PERK inhibitor, Tb hexokinase, HSV replic up, Autophagy HCS, Dynein transport)
C#CC(=O)N(c1cccc(OC)c1)C(C(=O)NC1CCCC1)c1cccs1 (configuration not stated)	Dynein transport -5.3 | Dynein confirm active
CC1CCc2c(sc(NC(=O)c3cccn3C)c2C(N)=O)C1 (configuration not stated)	none (no result: PERK inhibitor, Tb hexokinase, HSV replic up, Autophagy HCS, Dynein transport)
COc1ccc(-c2cc(C(F)(F)F)nc(S(=O)(=O)CCCC(=O)Nc3cccc(O)c3)n2)cc1OC	Dynein transport -5.6 | Dynein confirm active
Cc1ccccc1NC(=O)COC(=O)c1ccc(S(C)(=O)=O)c([N+](=O)[O-])c1	Dynein transport -4.4 | Dynein confirm active
COc1cccc(/C=C/C(=O)c2cccc([N+](=O)[O-])c2)c1	Dynein transport -4.5 | Dynein confirm active
Cc1ccsc1/C=C/C1=Cc2c(sc(NC(=O)CSc3n[nH]c(N)n3)c2C#N)C(C)(C)C1	Dynein transport -3.6 | Dynein confirm inactive
O=C(c1ccc(F)cc1)C(CN1CCOCC1)c1ccccc1 (configuration not stated)	Dynein transport -6.1 | Dynein confirm active
CN(C)C=Nc1ccc(Cl)c(Cl)c1	none (no result: Autophagy HCS)
Cc1ccccc1C(=O)N1CCC(C(=O)N2CCCc3ccccc32)CC1	none (no result: PERK inhibitor, Tb hexokinase, HSV replic up, Autophagy HCS, Dynein transport)
C=C(C(=O)c1ccccc1)C(C(=C)C(=O)c1ccccc1)c1ccc(OC)cc1	Dynein transport -3.8 (no result: Autophagy HCS) | Dynein confirm active
CC(C)Cn1c([N+](=O)[O-])nc2c1c(=O)[nH]c(=O)n2C	Dynein transport -7.3 (no result: Autophagy HCS) | Dynein confirm active
COCCCNCC#CCOc1ccc(OC)cc1	Autophagy HCS active
C=CC(=O)Nc1cccc(CN2C(=O)N(c3cc(OC)cc(OC)c3)Cc3cnc(NCCCCN(CC)CC)nc32)c1	none (no result: PERK inhibitor, Tb hexokinase, HSV replic up, Autophagy HCS, Dynein transport)
CCSc1nnc(-c2ccc(Cl)cc2)c2ccccc12	none
CCCCS(=O)(=O)/C=C\C=C/S(=O)(=O)CCCC	none (no result: HSV replic up) | Dynein confirm active
CCCCNC(=O)C(CC)(ONc1ccccc1C(F)(F)F)c1ccccc1 (configuration not stated)	none (no result: PERK inhibitor, Tb hexokinase, HSV replic up, Autophagy HCS, Dynein transport)
CN(Cc1ccccc1)C(=O)COC(=O)CN1C(=O)c2ccccc2C1=O	none (no result: PERK inhibitor, Tb hexokinase, HSV replic up, Autophagy HCS, Dynein transport)
CS(=O)(=O)c1ccc(C(=O)OCc2nnc(-c3ccccc3)o2)cc1[N+](=O)[O-]	Dynein transport -6.6 | Dynein confirm active
CCn1c(C)c(C(C)=O)c(N2CCN(c3ccccc3)CC2)nc1=S	none
CN(C)CCCN(C(=O)CCOc1ccccc1)c1nc2ccc(F)cc2s1	Dynein transport -3.5 | Dynein confirm inactive
Nc1nccc(-c2ccc(-n3cnc4ccccc43)cc2)n1	none
CCCCN(CC)CCNC(=O)c1ccc2c(Cl)c3c(nc2c1)CCC3	none (no result: PERK inhibitor, Tb hexokinase, HSV replic up, Autophagy HCS, Dynein transport)
CCCCCCc1cc2cc(-c3nnc(-c4ccccc4O)o3)c(=O)oc2cc1O	Autophagy HCS active (no result: HSV replic up) | Dynein confirm active
CCn1nc(C(=O)OCC(=O)NCC(C)C)c2ccccc2c1=O	Autophagy HCS active
CN1C/C(=C\c2ccc(N3CCOCC3)cc2)C(=O)/C(=C/c2ccc(N3CCOCC3)cc2)C1	none
C#CC(=O)N(c1ccc(OC)c(OC)c1)C(C(=O)NC1CCCC1)c1cccs1 (configuration not stated)	Dynein transport -4.7 | Dynein confirm active
COc1ccc(N/C(N)=N/c2nc(CSc3ccc(Cl)cc3)cc(=O)[nH]2)cc1	none
O=C(Oc1ccccc1/C=C\C(=O)c1cc2ccccc2o1)c1ccccc1	none
CC1CCN(C(=O)c2ccc3c(Cl)c4c(nc3c2)CCCC4)CC1	Dynein transport -6 | Dynein confirm active
COc1cccc(S(=O)(=O)NC2CCN(C#N)C2)c1 (configuration not stated)	none (no result: PERK inhibitor, Tb hexokinase, HSV replic up, Autophagy HCS, Dynein transport)
COc1cc(CNCc2cccnc2)ccc1OCc1ccccc1	Autophagy HCS active
CC1C/C(=C/c2ccco2)C(=O)/C(=C/c2ccco2)C1 (configuration not stated)	none (no result: HKDC1 inhibitor) | Dynein confirm active
O=c1c(Cl)nc2cc(Cl)ccc2n1CCNc1ncc(C(F)(F)F)cc1Cl	Autophagy HCS active, Dynein transport -4.5 | Dynein confirm inactive
Cc1cc(=O)[nH]c2nnc(-c3ccc(Cl)cc3)n12	none (no result: PERK inhibitor, Tb hexokinase, HSV replic up, Autophagy HCS, Dynein transport)
COc1ccc(N(C(=O)Cc2cccs2)C(C(=O)NC2CCCC2)c2ccncc2)cc1OC (configuration not stated)	none (no result: PERK inhibitor, Tb hexokinase, HSV replic up, Autophagy HCS, Dynein transport)
CCCOc1ccc(C(=O)CCN2CCN(C(=O)OCC)CC2)cc1	Dynein transport -4.1 | Dynein confirm inactive
COC(=O)c1nc2ccc(N3CCOCC3)cc2c(C)c1C(=O)OC	Autophagy HCS active
C=CS(=O)(=O)c1sc(Cl)c(N2CCOCC2)c1[N+](=O)[O-]	Dynein transport -4.3 | Dynein confirm active
O=C(NCc1nnc2c(C(F)(F)F)cc(Cl)cn12)c1ccco1	none (no result: PERK inhibitor, Tb hexokinase, HSV replic up, Autophagy HCS, Dynein transport)
N#CCCS(=O)(=O)c1nnnn1-c1ccccc1	Dynein transport -5 (no result: HKDC1 inhibitor) | Dynein confirm inconclusive
N=c1oc2c3c4c(cc2cc1C(=O)Nc1ccccc1)CCCN4CCC3	HSV replic up inconclusive, Dynein transport -4.6 | Dynein confirm active

Source: PubChem (several laboratories)
